Hits are enriched below; roughly 2.3% of the tested compounds scored in any of these assays.
TRPC4 block – inhibitors of mouse TRPC4 channel, primary screen, Fluo4 calcium, HEK293 TRPC4beta/mu-opioid cells | Short transient receptor potential channel 4 (Mus musculus), Q9QUQ5 | DAMGO-evoked Fluo4 calcium flux; active compounds read low | B-score at 10 µM | 300,000 tested, 0.39% active;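 active = B-score over 3 SD under the library average, no early fluorescence shift, positive overall ratio signal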
Target sequence (Q9QUQ5 whole entry, looked up): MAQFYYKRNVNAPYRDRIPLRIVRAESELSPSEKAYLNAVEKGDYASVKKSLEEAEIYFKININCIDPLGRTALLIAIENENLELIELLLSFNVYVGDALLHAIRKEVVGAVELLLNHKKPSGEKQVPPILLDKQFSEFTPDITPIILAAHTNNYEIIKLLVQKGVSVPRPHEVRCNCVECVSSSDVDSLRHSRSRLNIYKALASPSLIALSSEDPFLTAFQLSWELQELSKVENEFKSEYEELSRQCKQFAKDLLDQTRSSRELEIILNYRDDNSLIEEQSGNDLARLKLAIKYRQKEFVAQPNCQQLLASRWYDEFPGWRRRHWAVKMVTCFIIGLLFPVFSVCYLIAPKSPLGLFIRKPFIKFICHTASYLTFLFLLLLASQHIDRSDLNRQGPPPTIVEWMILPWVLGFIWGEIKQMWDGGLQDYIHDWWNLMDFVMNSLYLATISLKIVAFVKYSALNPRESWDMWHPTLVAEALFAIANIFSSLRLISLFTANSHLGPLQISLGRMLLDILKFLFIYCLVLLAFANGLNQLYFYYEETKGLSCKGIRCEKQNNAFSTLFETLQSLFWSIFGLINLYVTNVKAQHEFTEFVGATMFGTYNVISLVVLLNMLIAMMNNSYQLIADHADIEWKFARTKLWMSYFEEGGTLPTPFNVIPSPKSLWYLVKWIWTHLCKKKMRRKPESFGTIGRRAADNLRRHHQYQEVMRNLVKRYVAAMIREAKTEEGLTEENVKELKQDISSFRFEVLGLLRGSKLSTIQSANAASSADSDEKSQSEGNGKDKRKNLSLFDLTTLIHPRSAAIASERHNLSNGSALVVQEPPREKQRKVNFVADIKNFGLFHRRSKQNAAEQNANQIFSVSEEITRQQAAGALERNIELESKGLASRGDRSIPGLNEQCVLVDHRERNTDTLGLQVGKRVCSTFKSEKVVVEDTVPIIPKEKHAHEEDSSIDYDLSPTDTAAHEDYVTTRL
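Assay system: HEK293 cells with stable TRPC4beta plus mu-opioid receptor expression. Dosing: single dose. Measured by: Fluo4 Ca2+ flux fluorescence. Also added: DAMGO in two steps, submaximal then maximal. Read-out: B score from integrated Fluo4 fluorescence ratio.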
TRPC4 act – activators of mouse TRPC4 channel, primary screen, Fluo4 calcium, HEK293 TRPC4beta/mu-opioid cells | Fluo4 calcium fluorescence; active compounds read high | Short transient receptor potential channel 4 (Mus musculus), Q9QUQ5 | 310,000 tested, 0.49% active | B-score at 10 µM | AID 2237, 2010;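 active = B-score above 5 SD of library B-scores, and initial fluorescence ratio not above library mean plus 5 SD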;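 note: positive B-score marks a calcium rise read as TRPC4 activation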
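System – HEK293 cells stably co-expressing mouse TRPC4beta and mu-opioid receptor · Signal – Fluo4 calcium-sensitive dye fluorescence, kinetic, 1 Hz baseline · Benchmarks – buffer (low) and maximal DAMGO (high) · Read-out – B score of integrated fluorescence ratio per well · Incubation – dye loading 45 min room temperature, 110 s kinetic read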
TRPC4 PAM – positive allosteric modulators of TRPC4, primary screen, cell-based, mouse TRPC4beta, HEK293 mu-opioid, Fluo-4 calcium. Short transient receptor potential channel 4 (Mus musculus), Q9QUQ5. B-score at 10 µM. 310,000 tested, 0.42% active. DAMGO EC20, Fluo-4 Ca2+ flux; active compounds read high;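 active = B-score of calcium response area above 5 SD of library B-scores, with initial fluorescence ratio within 5 SD of library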;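 note: B-score of integrated fluorescence ratio over time as area under calcium response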
TRPC6 activator – mouse TRPC6 channel activators, primary screen, cell-based, HEK293, membrane potential dye; 310,000 tested, 0.13% active; Short transient receptor potential channel 6 (Mus musculus), Q61143; HEK293-TRPC6 membrane potential dye fluorescence; active compounds read high; B-score at 10 µM; AID 2550, 2010;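 active = B-score of the integrated fluorescence ratio above library mean plus 3 SD, and starting fluorescence ratio within library mean plus 5 SD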;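 note: higher score means more depolarization so channel activation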
TRPC6 inhibitor – mouse TRPC6 channel inhibitors, primary screen, cell-based, HEK293, membrane potential dye; B-score at 10 µM; ACh-evoked depolarization; active compounds read low; Short transient receptor potential channel 6 (Mus musculus), Q61143; 310,000 tested, 1.1% active;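 active = B-score under library mean minus 3 SD, initial fluorescence not abnormally high, positive integrated signal ratio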;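 note: B-score derived from integrated fluorescence ratio over the kinetic read; more negative B-score means stronger inhibition of depolarization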
* hit, by the source's call; i = inactive.

SMILES	TRPC4 block	TRPC4 act	TRPC4 PAM	TRPC6 activator	TRPC6 inhibitor
COc1cccc(NC(=O)c2nn(C)c3c2CS(=O)(=O)c2ccccc2-3)c1	i	i	i	i	i
Cc1ccc(N2CCN(C(=O)c3ccccc3NC(=O)c3ccccc3C(=O)O)CC2)cc1	i	i	i	i	i
O=C(O)c1ccc(N/N=C/c2ccc(C(F)(F)F)cc2)cc1	-5*	i	i	i	i
O=C(N/N=C/c1ccc(OC(=O)c2ccco2)cc1)c1ccccn1	i	i	i	i	i
O=C(/C=C/c1ccco1)NCC(=O)N/N=C/c1ccccc1[N+](=O)[O-]	i	i	i	i	i
CCOC(=O)N1CCC(NC(=O)CS(=O)Cc2nc(-c3ccccc3C)oc2C)CC1 (stereo unspecified)	i	i	13*	i	i
CC(=O)C12CCCCC1CC1[C@@H]3CC(C)C4=CC(=O)CC[C@]4(C)C3CC[C@@]12C (stereo partly specified)	i	i	12*	i	i
CN(C)C(CNC(=O)Nc1cccc(Cl)c1)c1cccnc1 (stereo unspecified)	i	65*	i	i	i
Cc1ccccc1/C=N/Nc1nc2ccccc2[nH]1	i	i	i	i	i
CC(=O)Nc1ccc(C2=NN(c3ccccc3)C(c3ccccc3)C2)cc1 (stereo unspecified)	i	i	i	i	i
O=C(NC1CC1)C1=C[C@H](C2CCCCC2)C[C@H](OCc2ccc(CO)cc2)O1	-6*	249*	i	i	i
COc1cc2c(cc1OC)C(c1ccc(-c3ccc(Cl)c(Cl)c3)o1)=NCC2	i	i	i	i	i
Fc1ccc(CN2CCCCCCC2)cc1	i	i	i	i	i
CCN(CC)CCCNCC(=O)Nc1ccc(OC)c(Cl)c1	i	65*	i	i	i
Cc1c(C(=O)NCc2cccnc2)oc2ccc(S(=O)(=O)N3CCC4(CC3)OCCO4)cc12	i	i	i	i	i
CCCOc1ccc(C(=O)NC(=S)NNC(=O)c2c(-c3ccccc3)noc2C)cc1	i	194*	i	i	i
COC1CCN(C(=O)c2ccc3oc(C(C)C)nc3c2)CC1	i	i	i	i	i
Cc1ccc(C(=O)NNC(=O)c2ccco2)cc1	i	i	i	i	i
CCCn1cnc2cc(NCc3ccc(Br)cc3)ccc21	i	i	i	i	i
COc1cc(C(=O)NCC(c2cccs2)N(C)C)cc(Cl)c1OC(C)C (stereo unspecified)	i	63*	i	i	i
CCOC(=O)C1(CCOc2ccccc2)CCN(Cc2ccc(CO)o2)CC1	i	i	i	i	i
COc1cc(CNc2ccc3[nH]c(=O)[nH]c3c2)ccc1OCc1ccccc1Cl	i	i	12*	i	i
COCCNC(=O)/C(C#N)=C/c1ccc(N2CCOCC2)o1	i	i	i	i	i
Fc1ccc(NC(=S)NCCc2ccccn2)cc1	i	213*	i	i	i
O=C(NCCc1ccc(F)cc1)Nc1ccc([N+](=O)[O-])cc1	i	i	i	i	i
SMILES	TRPC4 block	TRPC4 act	TRPC4 PAM	TRPC6 activator	TRPC6 inhibitor
COc1cccc(C(=O)NC2CCCN(C3Cc4ccccc4C3)C2)c1OC (stereo unspecified)	i	90*	i	i	i
CCCCC(C(=O)NC(=O)NCc1ccccc1)N1C(=O)c2ccccc2C1=O (stereo unspecified)	-6*	i	i	i	i
CC1(C)CC(=O)C(CC(=O)NC2CCCc3ccccc32)C(=O)C1 (stereo unspecified)	i	i	i	i	i
CC(C)Oc1ccc(/C(O)=C2/C(=O)C(=O)N(CCN(C)C)C2c2cccs2)cc1 (stereo unspecified)	i	i	i	i	i
O=C(NNC(=O)C1CCCO1)c1ccc(Cl)cc1 (stereo unspecified)	i	i	i	i	i
CNC(=S)N/N=C(\C)c1ccccc1	i	i	i	i	i
Cc1ccc2oc(=O)c3cnn(CC(=O)NC4CCN(Cc5ccccc5)CC4)c3c2c1	i	107*	i	i	i
Cc1ncc(CSc2nc3ccccc3[nH]2)c(N)n1	i	i	i	i	i
CCOC(=O)C1CCCN(C(=O)c2ccc3nc(-c4ccc(OC)c(OC)c4)c(-c4ccc(OC)c(OC)c4)nc3c2)C1 (stereo unspecified)	i	i	i	i	i
COc1ccc(C(C)NC(=S)NC2CCCC2)cc1OC (stereo unspecified)	i	i	i	i	i
Cc1ccc(C(=O)NC(=S)NNC(=O)c2ccccc2[N+](=O)[O-])cc1	i	53*	i	i	i
Cc1ccc2cc(CN(CCCN3CCOCC3)C(c3nnnn3Cc3ccco3)C(C)C)c(=O)[nH]c2c1C (stereo unspecified)	-9*	i	i	i	i
CCOC(=O)N1CCN(S(=O)(=O)c2ccc(C)c(C)c2)CC1	i	i	i	i	i
COc1cc(NC(=O)CCN2CCN(CCO)CC2)cc(OC)c1	i	45*	i	i	i
O=C(NC1CC1)C1=C[C@H](c2csc3ccccc23)C[C@H](OCc2ccc(CO)cc2)O1	i	113*	i	i	i
CC(C)c1[nH]nc2c1C(C1C=CCCC1)C(C#N)=C(N)O2 (stereo unspecified)	i	i	21*	i	i
O=C1C=CC(=O)N1c1ccc(Sc2ccc([N+](=O)[O-])cc2)cc1	i	i	i	i	i
CCOc1[nH]n(-c2ccccc2)c(=O)c1C=Nc1ccc(F)cc1F	i	i	i	i	i
Cc1cc(Cl)ccc1NC(=S)N1CCOCC1	i	i	i	i	i
O=C(COC(=O)Cn1cnc2ccccc2c1=O)Nc1ccc(Cl)cc1	i	i	i	i	i
CCN(CCCNC(=O)CCCOc1cc(=O)n(C)c2ccccc12)Cc1ccccc1	i	i	21*	i	i
Cc1[nH]c2ccccc2c1N=Nc1ccccc1F	-6*	i	i	i	i
Cn1c(=O)c(C=Nc2ccccc2)c(O)c2ccccc21	i	i	i	i	i

Compound activity deposited in PubChem BioAssay by Johns Hopkins Ion Channel Center.
